Calls of active or inactive are those of the source. No cut-off for these calls is given here.
Key:
MIA PaCa-2 [1] = experiment: Growth inhibition of human MIAPaCa2 cells after 72 hrs by MTT method; format: functional, cell-based; details: MIA PaCa-2, 72 h
Outline: (§1)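 Cells in DMEM with 10% FBS, 2 mM L-glutamine, penicillin/streptomycin, 37 °C, 5% CO2. Seeded at 1 × 10^4 to 3 × 10^4 cells/mL. Compound given as five 10-fold dilutions (10-8–10-4 M, DMSO under 1%) for 72 h, then MTT read-out. Quadruplicate, three experiments. IC50 by linear regression between concentrations bracketing 50% growth; top concentration reported as ">" when not reached.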

HeLa = experiment: Growth inhibition of human HeLa cells after 72 hrs by MTT method; format: functional, cell-based; outline: as §1
SW-620 = experiment: Growth inhibition of human SW620 cells after 72 hrs by MTT method; format: functional, cell-based; details: SW-620, 72 h; outline: as §1
NCI-H460 = experiment: Growth inhibition of human H460 cells after 72 hrs by MTT method; format: functional, cell-based; details: NCI-H460, 72 h; outline: as §1
MCF7 = experiment: Growth inhibition of human MCF7 cells after 72 hrs by MTT method; format: functional, cell-based; details: MCF7, 72 h; outline: as §1
Calf thymus DNA [2] = experiment: Binding affinity to calf thymus DNA assessed as change in melting temperature at [compound]/[polynucleotide] ratio of 0.3 at pH 7.0; format: nucleic-acid assay; details: Bos taurus
Outline: (§2)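 Thermal denaturation of ct-DNA (sonicated, filtered, concentration as phosphate) alone and with compound in Na cacodylate buffer pH 7.0, I = 0.05 mol dm-3. Absorbance at 260 nm followed versus temperature, ligand absorbance subtracted, scale normalized. Tm is the transition midpoint, from the first-derivative maximum or by tangent method. ΔTm = Tm(complex) − Tm(free DNA). Mean of at least two runs, error ±0.5 °C.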

MIA PaCa-2 [3] = experiment: Cell cycle arrest in human MIAPaCa2 cells assessed as accumulation at S phase at 5 uM after 24 hrs by flow cytometry; format: functional
Outline: (§3)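 MiaPaCa-2 cells (2 × 10^5/well) seeded, compound (5 μM) added after 24 h, exposed 24 or 48 h. Attached and floating cells pooled, fixed in 70% ethanol, stained with propidium iodide 50 μg/mL plus RNase A. 20 000 events by flow cytometry; phase percentages (sub-G1 taken as apoptotic) from DNA histograms. Duplicates, repeated at least twice.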

MIA PaCa-2 [4] = experiment: Induction of nuclear fragmentation in human MIAPaCa2 cells at 5 uM after 24 hrs by DAPI staining; format: functional, cell-based
Outline: (§4)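 MiaPaCa-2 cells (2 × 10^5) grown overnight on coverslips, then exposed to 5 μM compound for 24 h. Fixed in 4% formaldehyde, permeabilized with 0.1% Triton X-100, blocked with 4% FCS. Stained with mouse anti-α-tubulin (1/200, 2 h) and FITC anti-mouse secondary (1/500, 1 h). Nuclei stained with DAPI 100 ng/mL; fluorescence microscopy at 400×.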

MIA PaCa-2 [5] = experiment: Cell cycle arrest in human MIAPaCa2 cells assessed as accumulation at G1/G0 phase at 5 uM after 48 hrs by flow cytometry; format: functional; outline: as §3
MIA PaCa-2 [6] = experiment: Induction of tubulin network disruption in human MIAPaCa2 cells at 5 uM after 24 hrs by immunofluorescence spectroscopy; format: functional, cell-based; outline: as §4
MIA PaCa-2 [7] = experiment: Cell cycle arrest in human MIAPaCa2 cells assessed as accumulation at G1/G0 phase at 5 uM after 24 hrs by flow cytometry; format: functional; outline: as §3
MIA PaCa-2 [8] = experiment: Cell cycle arrest in human MIAPaCa2 cells assessed as accumulation at subG1 phase at 5 uM after 24 hrs by flow cytometry; format: functional; outline: as §3
MIA PaCa-2 [9] = experiment: Induction of apoptosis in human MIAPaCa2 cells by flow cytometry; format: functional, cell-based; outline: as §3
Calf thymus DNA [10] = experiment: Binding affinity to calf thymus DNA assessed as change in melting temperature at [compound]/[polynucleotide] ratio of 0.5 at pH 7.0; format: nucleic-acid assay; details: Bos taurus; outline: as §2
MIA PaCa-2 [11] = experiment: Cell cycle arrest in human MIAPaCa2 cells assessed as accumulation at subG1 phase at 5 uM after 48 hrs by flow cytometry; format: functional; outline: as §3
MIA PaCa-2 [12] = experiment: Cell cycle arrest in human MIAPaCa2 cells assessed as accumulation at S phase at 5 uM after 48 hrs by flow cytometry; format: functional; outline: as §3
MIA PaCa-2 [13] = experiment: Cell cycle arrest in human MIAPaCa2 cells assessed as accumulation at G2/M phase at 5 uM after 48 hrs by flow cytometry; format: functional; outline: as §3
MIA PaCa-2 [14] = experiment: Induction of multinucleation in human MIAPaCa2 cells at 5 uM after 24 hrs by DAPI staining; format: functional, cell-based; outline: as §4
MIA PaCa-2 [15] = experiment: Induction of cell shape disruption in human MIAPaCa2 cells at 5 uM after 24 hrs by immunofluorescence spectroscopy; format: functional, cell-based; outline: as §4
MIA PaCa-2 [16] = experiment: Cell cycle arrest in human MIAPaCa2 cells assessed as accumulation at G2/M phase at 5 uM after 24 hrs by flow cytometry; format: functional; outline: as §3
Calf thymus DNA [17] = experiment: Binding affinity to calf thymus DNA at pH 7.0 by fluorimetric titration method; format: nucleic-acid assay; details: Bos taurus
Outline: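 Fluorimetric titration: ct-DNA portions added to compound at about tenfold lower concentration than in UV/vis, absorbance below 0.05 at excitation. Emission 350–550 nm in Na cacodylate buffer pH 7.0, I = 0.05 mol dm-3. log Ks from Scatchard fitting (nonlinear least squares) at fixed n = 0.2.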

Calf thymus DNA [18] = experiment: Binding affinity to calf thymus DNA assessed as decrease in DNA bands at 245 nm and 280 nm wavelength by CD spectroscopy; format: nucleic-acid assay; details: Bos taurus
Bos taurus [19] = species: Bos taurus; experiment: Inhibition of calf thymus topoisomerase 1-mediated DNA relaxation assessed as induction of plasmid DNA nicking at 200 uM by gel electrophoresis
Outline: (§5)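 Supercoiled pCI plasmid (0.8 μg) with calf thymus topoisomerase I (6 U) ± compound (200 μM) in Tris-HCl pH 7.5, 175 mM KCl, 5 mM MgCl2, 0.1 mM EDTA, 2.5% glycerol; 37 °C, 30 min. Stopped with SDS, then proteinase K and phenol/chloroform extraction. Samples run on 1% agarose with and without 0.5 μg/mL ethidium bromide to resolve nicked, supercoiled and relaxed forms; UV visualization.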

Bos taurus [20] = species: Bos taurus; experiment: Inhibition of calf thymus topoisomerase 1-mediated DNA relaxation at 200 uM by gel electrophoresis; outline: as §5
Bos taurus [21] = species: Bos taurus; experiment: Inhibition of calf thymus topoisomerase 1-mediated DNA relaxation assessed as induction of plasmid DNA nicking at 100 uM by gel electrophoresis
Outline: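 Purified calf thymus topoisomerase I (6 U) was incubated with negatively supercoiled pCI plasmid (0.8 μg), with or without compound, in Tris-HCl relaxation buffer (pH 7.5, 175 mM KCl, 5 mM MgCl2) at 37 °C for 30 min. The reaction was stopped with SDS and proteinase K, then phenol-extracted. Samples were split onto 1% agarose gels with and without ethidium bromide to separate nicked, supercoiled and relaxed forms, and read under UV.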

Calf thymus DNA [22] = experiment: Binding affinity to calf thymus DNA at pH 7.0 by UV/Visible spectroscopy; format: nucleic-acid assay; details: Bos taurus
Outline: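 UV/vis titration: portions of ct-DNA (as phosphate) added to compound (c = 1.2 × 10-5 mol dm-3). Na cacodylate buffer pH 7.0, I = 0.05 mol dm-3; change followed at λmax 314 nm. Ks and n from Scatchard equation by nonlinear least-squares fitting.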

Calf thymus DNA [23] = experiment: Binding affinity to calf thymus DNA minor groove assessed as change in DNA spectrum by CD spectroscopy; format: nucleic-acid assay; details: Bos taurus

Row | Compound | IC50 (MIA PaCa-2 [1]) [µM] | IC50 (HeLa) [µM] | IC50 (SW-620) [µM] | IC50 (NCI-H460) [µM] | IC50 (MCF7) [µM] | ΔTm (Calf thymus DNA [2]) [°C] | Activity (MIA PaCa-2 [3]) [%] | Activity (MIA PaCa-2 [5]) [%] | Activity (MIA PaCa-2 [7]) [%] | Activity (MIA PaCa-2 [8]) [%] | ΔTm (Calf thymus DNA [10]) [°C] | Activity (MIA PaCa-2 [11]) [%] | Activity (MIA PaCa-2 [12]) [%] | Activity (MIA PaCa-2 [13]) [%] | Activity (MIA PaCa-2 [16]) [%] | further results
1 | N#Cc1ccc(NC(=O)c2sc3ccccc3c2Cl)nc1 | 8 | 2 | 20 | 59 | 20 | – | – | – | – | – | – | – | – | – | – | –
2 | Cl.O=C(Nc1ccc(C2=NCCN2)nc1)c1sc2ccccc2c1Cl | 1.6 | 1 | 1.3 | 1.3 | 4 | 0 | 16 | 23.14 | 17.5 | 18.5 | 0.9 | 36 | 26 | 50.9 | 66.5 | Activity (MIA PaCa-2 [4]): Active; Activity (MIA PaCa-2 [6]): Active; Activity (MIA PaCa-2 [9]): Active; Activity (MIA PaCa-2 [14]): Active; Activity (MIA PaCa-2 [15]): Active
3 | Cl.O=c1[nH]c2ncc(C3=NCCN3)cc2c2c1sc1ccccc12 | 1 | 1.7 | 0.6 | 1 | 1.6 | 6.6 | 41.5 | 52.8 | 38.9 | 2 | 8.7 | 1.7 | 33.2 | 14.1 | 19.7 | log Ks (Calf thymus DNA [17]): 6.44; Activity (Calf thymus DNA [18]): Active; Activity (Bos taurus [19]): inactive; Activity (Bos taurus [20]): Active
4 | O=c1[nH]c2ccncc2c2c1sc1ccccc12 | 7 | 14 | 6 | > 100 | > 100 | – | – | – | – | – | – | – | – | – | – | –
5 | N=C(N)c1ccc(-c2cc3ccc(C(=N)N)cc3[nH]2)cc1 | – | – | – | – | – | – | – | – | – | – | – | – | – | – | – | Activity (Bos taurus [21]): inactive
6 | O=C(Nc1ccncc1)c1sc2ccccc2c1Cl | 38 | 2 | 38 | 68 | 51 | – | – | – | – | – | – | – | – | – | – | –
7 | N#Cc1cnc2[nH]c(=O)c3sc4ccccc4c3c2c1 | 12 | 7 | 22 | > 100 | 45 | – | – | – | – | – | – | – | – | – | – | –
8 | CC[C@@]1(O)C(=O)OCc2c1cc1n(c2=O)Cc2cc3ccccc3nc2-1 | – | – | – | – | – | – | – | – | – | – | – | – | – | – | – | Activity (Bos taurus [21]): Active
9 | Cl.O=C(Nc1ccc(C2=NCCN2)cn1)c1sc2ccccc2c1Cl | 1 | 1.5 | 1 | 1 | 1.8 | 1.3 | 41.6 | 52.3 | 37.7 | 3.2 | 2.1 | 4.9 | 32.6 | 15.1 | 20.7 | log Ks (Calf thymus DNA [22]): 5.7; Activity (Calf thymus DNA [23]): Active; log Ks (Calf thymus DNA [17]): 5.6; Activity (Bos taurus [19]): inactive

From ChEMBL document CHEMBL1153820, “Novel derivatives of pyridylbenzo[b]thiophene-2-carboxamides and benzo[b]thieno[2,3-c]naphthyridin-2-ones: minor structural variations provoke major differences of antitumor action mechanisms” (J Med Chem, 2009)
